For test [1], the system named is HT-1080. The test is described as follows: Cytotoxicity against human HT1080 cells by MTT assay. In kind it is functional, cell-based. The procedure, abridged: (§1)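 Cells grown in DMEM with 10% FBS and antibiotics at 37 °C, 5% CO2, seeded ~5000/well; compound in DMSO added after 24 h, 72 h exposure. MTT (1 mg/mL final, serum- and phenol-red-free DMEM) 4 h, formazan dissolved in 2-propanol, OD 550 nm (ref 690 nm). IC50 = concentration halving OD vs untreated; mean of three independent experiments with SD; doxorubicin positive control.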
Background: Tetrazolium assays rely on reduction of a dye to a coloured formazan, in cell work by metabolically active cells.

The test system of test [2] is HT-29. The test is described as follows: Cytotoxicity against human HT29 cells by MTT assay. In kind it is functional, cell-based. The procedure, abridged: as §1
In test [3] the test system is MDA-MB-231. Description: Cytotoxicity against human MDA-MB-231 cells by MTT assay. It is filed as functional, cell-based. The procedure, abridged:
as §1

In test [4] the test system is HT-1080. Description: Cell cycle arrest in human HT1080 cells by accumulation at G2/M phase at 5 uM after 36 hrs. It is filed as functional. The procedure, abridged:
(§2)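 HT-1080 fibrosarcoma cells exposed 36 h, then trypsinized, PBS-washed, fixed in 50% ethanol and stained with propidium iodide containing RNase; DNA content measured by flow cytometry and cell-cycle phase distribution (G0/G1, S, G2/M) determined from DNA histograms.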

In test [5] the test system is HT-1080. The test is described as follows: Induction of apoptosis in human HT1080 cells by flow cytometer. In kind it is functional. The procedure, abridged: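 HT-1080 cells incubated 36 h, ethanol-fixed (50%) and stained with RNase-containing propidium iodide; apoptosis estimated by flow cytometry as sub-diploid peak in DNA-content histogram, expressed as percentage of total events collected.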
(In general: Flow cytometry measures light scatter and fluorescence of single cells or particles in a stream.)

Test [6] concerns HT-1080. The test is described as follows: Cell cycle arrest in human HT1080 cells by accumulation at G0/G1 phase at 5 uM after 36 hrs. It is filed as functional. The procedure, abridged: as §2
In test [7] the test system is HT-1080. Description: Cell cycle arrest in human HT1080 cells by accumulation at S phase at 5 uM after 36 hrs. In kind it is functional. The procedure, abridged:
as §2

Test [8] deals with HT-1080. The test is described as follows: Inhibition of tubulin polymerization in human HT1080 cells after 36 hrs by Western analysis. In kind it is functional, cell-based. The procedure, abridged:
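Cells lysed in 20 mM Tris-HCl pH 6.8, 1 mM MgCl2, 2 mM EGTA, 0.5% NP-40 with protease/phosphatase inhibitors; spun 13,000 × g 10 min to separate soluble from polymerized tubulin pellet; fractions run on 10% SDS-PAGE, anti-α-tubulin Western blot.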

Usually IC50 stands for the midpoint of a concentration-inhibition curve.

Regarding `Cc1nc2c(-c3ccc(Br)cc3)nc3ccccc3c2c(=O)n1N`, the IC50 in test [1] was 44.8 µM; in test [2], 77.8 µM; in test [3], greater than 100 µM.

Consider `COc1cccc2c1C(=O)c1c(O)c3c(c(O)c1C2=O)C[C@@](O)(C(=O)CO)C[C@@H]3O[C@H]1C[C@H](N)[C@H](O)[C@H](C)O1` [DOXORUBICIN], for which the IC50 in test [1] turned out to be 0.022 µM; in test [2] it was 0.35 µM; in test [3], 0.03 µM.

With `Nn1c(-c2ccc(Cl)cc2)nc2c(-c3ccc(Cl)cc3)nc3ccccc3c2c1=O`, the 50% inhibitory concentration (IC50) in test [1] was 6.84 µM; in test [2], 18.1 µM; in test [3], 55.3 µM.

As to `Cc1nc2c(-c3ccc(Cl)cc3)nc3ccccc3c2c(=O)n1N`, the IC50 in test [1], in test [2] and in test [3] was greater than 100 µM in each case.

With `Cc1nc2c(-c3ccc(Cl)cc3)nc3ccc(Cl)cc3c2c(=O)n1N`, the IC50 in test [1] is 34.3 µM; in test [2], 52 µM; in test [3], greater than 100 µM.

Consider `Nn1c(-c2ccccc2)nc2c(-c3ccc(Cl)cc3)nc3ccc(Cl)cc3c2c1=O`, for which the Activity in test [4] is reported as 22.46%; in test [5] it was 2.21%; in test [6] it was 50.68%; in test [7], 26.86%. Besides, the figures for the IC50 in test [1], in test [2] and in test [3] were 2.9 µM, 4.68 µM and 15.8 µM, respectively.

On to `Nn1c(-c2ccc(Cl)cc2)nc2c(-c3ccc(Br)cc3)nc3ccc(Cl)cc3c2c1=O`, for which the Activity in test [4] was 27.75%; in test [5], 9.14%; in test [6], 49.76%; in test [7], 22.48%. For the same compound, the IC50 in test [1] came to 1.84 µM; in test [2], 2.82 µM; in test [3], 2.89 µM.

In the case of `Nn1c(-c2ccccc2)nc2c(-c3ccc(Cl)cc3)nc3ccccc3c2c1=O`, the IC50 in test [1] was 23 µM; in test [2] it was greater than 100 µM; in test [3], greater than 100 µM.

Consider `Nn1c(-c2ccc(Cl)cc2)nc2c(-c3ccc(Cl)cc3)nc3ccc(Cl)cc3c2c1=O`, for which the Activity is 31.49% in test [4]; 7.62% in test [5]; “Dose-dependent effect” in test [8]; 57.25% in test [6]; 11.26% in test [7]. Moreover, the half-maximal inhibitory concentration (IC50) was found to be 1.23 µM in test [1], 1.97 µM in test [2] and 1.82 µM in test [3].

On to `Nn1c(-c2ccccc2)nc2c(-c3ccc(Br)cc3)nc3ccccc3c2c1=O`, for which the IC50 in test [1] was 47.4 µM; in test [2], 89.9 µM; in test [3] it was greater than 100 µM.

In the case of `Nn1c(-c2ccc(Cl)cc2)nc2c(-c3ccc(Br)cc3)nc3ccccc3c2c1=O`, the IC50 came to 10.8 µM in test [1], 23.2 µM in test [2] and 34.2 µM in test [3].

As for `Nn1c(-c2ccccc2)nc2c(-c3ccc(Br)cc3)nc3ccc(Cl)cc3c2c1=O`, the Activity in test [4] was determined as 26.22%; in test [5], 5.51%; in test [6], 45.78%; in test [7], 28%. Besides, the IC50 was 1.48 µM in test [1], 2.14 µM in test [2] and 13.7 µM in test [3].

These data come from ChEMBL document CHEMBL1143798, “Pyrimido[4,5-c]quinolin-1(2H)-ones as a novel class of antimitotic agents: Synthesis and in vitro cytotoxic activity” (Eur J Med Chem, 2007).
